According to ChEMBL document CHEMBL1158358, “Synthesis, antimicrobial and cytotoxic activities of some 5-arylidene-4-thioxo-thiazolidine-2-ones” (Eur J Med Chem, 2009):
Converted amounts (≈) assume the structure as drawn.

Experiments:
Format in all cases: functional
Staphylococcus aureus [1] = experiment: Antimicrobial activity against multidrug-resistant Staphylococcus aureus H.C. 21036 isolate after 20 hrs by twofold serial dilution technique; details: H.C. 21036, 20 h
In short: (§1)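 Twofold serial dilution MIC in agar plates against Gram-positive strains and multidrug-resistant clinical isolates. Inoculum applied was 10⁵ CFU/plate. Plates with culture medium plus DMSO served as negative control. MIC was read after incubation at 35 °C for 20 h.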

NCI-H292 [2] = experiment: Cytotoxicity against human NCI-H292 cells at 1.25 ug/mL after 72 hrs by MTT assay; details: NCI-H292, 72 h, read-out: GI
In short: (§2)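 MTT antiproliferative assay. Cells were diluted to 10⁵ cells/mL in 96-well plates and preincubated for 24 h at 37 °C in humid 5% CO₂. Compounds or vincristine (reference) were then added. Formazan was dissolved and OD read at 540 nm, compared with medium-only control cells. Run in triplicate.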

Staphylococcus [3] = experiment: Antimicrobial activity against coagulase-negative Staphylococcus H.A.M. 338 isolate after 20 hrs by twofold serial dilution technique; details: H.A.M. 338, 20 h
In short: (§3)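 MIC was determined by twofold serial dilution. Bacteria were tested in plates at 10⁵ CFU/plate and read after 20 h. C. albicans was tested in tubes at 10³ CFU/tube and read after 48 h. All incubations were at 35 °C. Medium plus DMSO served as the negative control.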

Bacillus subtilis [4] = experiment: Antimicrobial activity against Bacillus subtilis UFPEDA 16 after 20 hrs by twofold serial dilution technique; details: UFPEDA 16, 20 h; in short: as §3
Staphylococcus aureus [5] = experiment: Antimicrobial activity against multidrug-resistant Staphylococcus aureus H.C. 20489 isolate after 20 hrs by twofold serial dilution technique; details: H.C. 20489, 20 h; in short: as §1
Micrococcus luteus [6] = experiment: Antimicrobial activity against Micrococcus luteus UFPEDA 06 after 20 hrs by twofold serial dilution technique; details: UFPEDA 06, 20 h; in short: as §3
[7] = test system: Mycolicibacterium smegmatis; experiment: Antimicrobial activity against Mycobacterium smegmatis UFPEDA 71 at 300 ug/disk after 24 hrs by disk diffusion method; details: UFPEDA 71, 24 h, read-out: IZ
In short: (§4)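 Preliminary screen by disk diffusion. Paper disks (6 mm) holding 300 µg of compound were placed on agar plates inoculated with a standardized microbial suspension. DMSO-only disks served as negative controls. A mean inhibition zone below 7 mm was scored as no sensitivity. Values are means, n = 3.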

Enterococcus faecalis [8] = experiment: Antimicrobial activity against multidrug-resistant Enterococcus faecalis H.C. 21752 isolate after 20 hrs by twofold serial dilution technique; details: H.C. 21752, 20 h; in short: as §1
Pseudomonas aeruginosa = experiment: Antimicrobial activity against Pseudomonas aeruginosa UFPEDA 39 at 300 ug/disk after 24 hrs by disk diffusion method; details: UFPEDA 39, 24 h, read-out: IZ; in short: as §4
NCI-H292 [9] = experiment: Cytotoxicity against human NCI-H292 cells at 10 ug/mL after 72 hrs by MTT assay; details: NCI-H292, 72 h, read-out: GI; in short: as §2
Staphylococcus aureus [10] = experiment: Antimicrobial activity against Staphylococcus aureus UFPEDA 01 after 20 hrs by twofold serial dilution technique; details: UFPEDA 01, 20 h; in short: as §1
HEp-2 [11] = experiment: Cytotoxicity against human Hep2 cells at 5 ug/mL after 72 hrs by MTT assay; details: HEp-2, 72 h, read-out: GI; in short: as §2
Enterococcus faecalis [12] = experiment: Antimicrobial activity against Enterococcus faecalis UFPEDA 138 at 300 ug/disk after 24 hrs by disk diffusion method; details: UFPEDA 138, 24 h, read-out: IZ; in short: as §4
Staphylococcus aureus [13] = experiment: Antimicrobial activity against multidrug-resistant Staphylococcus aureus H.C. 20905 isolate after 20 hrs by twofold serial dilution technique; details: H.C. 20905, 20 h; in short: as §1
Staphylococcus aureus [14] = experiment: Antimicrobial activity against Staphylococcus aureus UFPEDA 01 at 300 ug/disk after 24 hrs by disk diffusion method; details: UFPEDA 01, 24 h, read-out: IZ; in short: as §4
Escherichia coli = experiment: Antimicrobial activity against Escherichia coli UFPEDA 224 at 300 ug/disk after 24 hrs by disk diffusion method; details: UFPEDA 224, 24 h, read-out: IZ; in short: as §4
Enterococcus faecalis [15] = experiment: Antimicrobial activity against Enterococcus faecalis UFPEDA 138 after 20 hrs by twofold serial dilution technique; details: UFPEDA 138, 20 h; in short: as §3
HEp-2 [16] = experiment: Cytotoxicity against human Hep2 cells at 2.5 ug/mL after 72 hrs by MTT assay; details: HEp-2, 72 h, read-out: GI; in short: as §2
Staphylococcus aureus [17] = experiment: Antimicrobial activity against multidrug-resistant Staphylococcus aureus H.C. 21141 isolate after 20 hrs by twofold serial dilution technique; details: H.C. 21141, 20 h; in short: as §1
NCI-H292 [18] = experiment: Cytotoxicity against human NCI-H292 cells at 2.5 ug/mL after 72 hrs by MTT assay; details: NCI-H292, 72 h, read-out: GI; in short: as §2
Candida albicans [19] = experiment: Antimicrobial activity against Candida albicans UFPEDA 1007 after 48 hrs by twofold serial dilution technique; details: UFPEDA 1007, 48 h; in short: as §3
Bacillus subtilis [20] = experiment: Antimicrobial activity against Bacillus subtilis UFPEDA 16 at 300 ug/disk after 24 hrs by disk diffusion method; details: UFPEDA 16, 24 h, read-out: IZ; in short: as §4
Candida albicans [21] = experiment: Antimicrobial activity against Candida albicans UFPEDA 1007 at 300 ug/disk after 48 hrs by disk diffusion method; details: UFPEDA 1007, 48 h, read-out: IZ; in short: as §4
Enterococcus faecalis [22] = experiment: Antimicrobial activity against multidrug-resistant Enterococcus faecalis H.C. 24962 isolate after 20 hrs by twofold serial dilution technique; details: H.C. 24962, 20 h; in short: as §1
Micrococcus luteus [23] = experiment: Antimicrobial activity against Micrococcus luteus UFPEDA 06 at 300 ug/disk after 24 hrs by disk diffusion method; details: UFPEDA 06, 24 h, read-out: IZ; in short: as §4
HEp-2 [24] = experiment: Cytotoxicity against human Hep2 cells at 1.25 ug/mL after 72 hrs by MTT assay; details: HEp-2, 72 h, read-out: GI; in short: as §2
Staphylococcus aureus [25] = experiment: Antimicrobial activity against multidrug-resistant Staphylococcus aureus H.C. 20981 isolate after 20 hrs by twofold serial dilution technique; details: H.C. 20981, 20 h; in short: as §1
HEp-2 [26] = experiment: Cytotoxicity against human Hep2 cells at 10 ug/mL after 72 hrs by MTT assay; details: HEp-2, 72 h, read-out: GI; in short: as §2
[27] = test system: Mycolicibacterium smegmatis; experiment: Antimicrobial activity against Mycobacterium smegmatis UFPEDA 71 after 20 hrs by twofold serial dilution technique; details: UFPEDA 71, 20 h; in short: as §3
Serratia marcescens = experiment: Antimicrobial activity against Serratia marcescens UFPEDA 398 at 300 ug/disk after 24 hrs by disk diffusion method; details: UFPEDA 398, 24 h, read-out: IZ; in short: as §4
Enterococcus faecalis [28] = experiment: Antimicrobial activity against multidrug-resistant Enterococcus faecalis H.C. 24708 isolate after 20 hrs by twofold serial dilution technique; details: H.C. 24708, 20 h; in short: as §1
NCI-H292 [29] = experiment: Cytotoxicity against human NCI-H292 cells at 5 ug/mL after 72 hrs by MTT assay; details: NCI-H292, 72 h, read-out: GI; in short: as §2
Enterococcus faecalis [30] = experiment: Antimicrobial activity against multidrug-resistant Enterococcus faecalis H.C. 21944 isolate after 20 hrs by twofold serial dilution technique; details: H.C. 21944, 20 h; in short: as §1
Staphylococcus aureus [31] = experiment: Antimicrobial activity against multidrug-resistant Staphylococcus aureus H.C. 20794 isolate after 20 hrs by twofold serial dilution technique; details: H.C. 20794, 20 h; in short: as §1
Staphylococcus [32] = experiment: Antimicrobial activity against coagulase-negative Staphylococcus H.A.M. 278 isolate after 20 hrs by twofold serial dilution technique; details: H.A.M. 278, 20 h; in short: as §3

SMILES: O=C1NC(=S)/C(=C/c2ccc(F)cc2)S1
- MIC (Staphylococcus aureus [1]): 2 µg/mL (≈ 8.36 µM)
- inhibition of growth at 1.25 µg/mL (NCI-H292 [2]): 7.32%
- MIC (Staphylococcus [3]): 32 µg/mL (≈ 134 µM)
- MIC (Bacillus subtilis [4]): 16 µg/mL (≈ 66.9 µM)
- MIC (Staphylococcus aureus [5]): 2 µg/mL (≈ 8.36 µM)
- MIC (Micrococcus luteus [6]): 16 µg/mL (≈ 66.9 µM)
- zone of inhibition at 300 µg/disc [7]: 25 mm
- MIC (Enterococcus faecalis [8]): 32 µg/mL (≈ 134 µM)
- zone of inhibition at 300 µg/disc (Pseudomonas aeruginosa): < 7 mm
- inhibition of growth at 10 µg/mL (NCI-H292 [9]): 38%
- MIC (Staphylococcus aureus [10]): 4 µg/mL (≈ 16.7 µM)
- inhibition of growth at 5 µg/mL (HEp-2 [11]): 20.6%
- zone of inhibition at 300 µg/disc (Enterococcus faecalis [12]): 24 mm
- MIC (Staphylococcus aureus [13]): 2 µg/mL (≈ 8.36 µM)
- zone of inhibition at 300 µg/disc (Staphylococcus aureus [14]): 29 mm
- zone of inhibition at 300 µg/disc (Escherichia coli): < 7 mm
- MIC (Enterococcus faecalis [15]): 32 µg/mL (≈ 134 µM)
- inhibition of growth at 2.5 µg/mL (HEp-2 [16]): -4.51%
- MIC (Staphylococcus aureus [17]): 32 µg/mL (≈ 134 µM)
- inhibition of growth at 2.5 µg/mL (NCI-H292 [18]): 17.5%
- MIC (Candida albicans [19]): 32 µg/mL (≈ 134 µM)
- zone of inhibition at 300 µg/disc (Bacillus subtilis [20]): 26 mm
- zone of inhibition at 300 µg/disc (Candida albicans [21]): 17 mm
- MIC (Enterococcus faecalis [22]): 16 µg/mL (≈ 66.9 µM)
- zone of inhibition at 300 µg/disc (Micrococcus luteus [23]): 29 mm
- inhibition of growth at 1.25 µg/mL (HEp-2 [24]): -10.8%
- MIC (Staphylococcus aureus [25]): 4 µg/mL (≈ 16.7 µM)
- inhibition of growth at 10 µg/mL (HEp-2 [26]): 30.1%
- MIC [27]: 16 µg/mL (≈ 66.9 µM)
- zone of inhibition at 300 µg/disc (Serratia marcescens): < 7 mm
- MIC (Enterococcus faecalis [28]): 16 µg/mL (≈ 66.9 µM)
- inhibition of growth at 5 µg/mL (NCI-H292 [29]): 31.6%
- MIC (Enterococcus faecalis [30]): 32 µg/mL (≈ 134 µM)
- MIC (Staphylococcus aureus [31]): 2 µg/mL (≈ 8.36 µM)
- MIC (Staphylococcus [32]): 32 µg/mL (≈ 134 µM)
